Reference: the EternaBench riboswitch data

Test system: MS2 coat protein
Test: apparent Kd, MS2 coat protein; higher = weaker binding; RNA-MaP array; FMN 200 µM where present
Method in brief: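 The titrant was SNAP-549-labelled MS2 coat protein, run from 0.7 or 1.5 nM in doubling steps to 3 µM. It was applied to designs transcribed by stalled E. coli RNA polymerase on Illumina sequencing-chip clusters, without ligand first and then with constant ligand, in 100 mM Tris-HCl pH 7.5, 80 mM KCl, 4 mM MgCl2, BSA, DTT, yeast tRNA and Tween-20. The apparent Kd is the median of filtered per-cluster binding-curve fits, with green signal normalised to red-channel RNA signal and control-cluster median Fmax.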

[1] = designed as: OFF switch for flavin mononucleotide, no ligand
[2] = ligand present: flavin mononucleotide, designed as: OFF switch for flavin mononucleotide
[3] = designed as: ON switch for flavin mononucleotide, no ligand
[4] = ligand present: flavin mononucleotide, designed as: ON switch for flavin mononucleotide

Row | Sequence | apparent Kd [1] [nM] | apparent Kd [2] [nM] | apparent Kd [3] [nM] | apparent Kd [4] [nM]
1 | UUUUAGGCAGGAUAUACAUGAGGAUCACCCAUGUAAAUUUUUCGUUUAACUUGAAUGUGUAGAAGGGCCAUAUU | 20.5 | 21.4 |  | 
2 | CGUGCUAUGUAGAAGGCAGAUCUGAUUCAGAUCUGAGGAUAUACAUGAGGAUCACCCAUGUUAUGCACCAGCACGAGAGUGCAG | 7.18 | 14.4 |  | 
3 | ACAUUGCUAGGAUAUCGCGGUAAGGACAUGAGGAUCACCCAUGUGGUGCCGUGGGAGGCCCGAGAAGGAGCGACCU | 23.1 | 25.9 |  | 
4 | GAGUUAGAGGGAGGAUAUUGAGAUAGGACACUACGAGAAGGCUUAUAAUAGAUAAACAUGAGGAUCACCCAUGUCAUGUAAUGG | 48.7 | 29.1 |  | 
5 | AUGCUUCACACAGGAUAUACAUGAGGAUCACCCAUGUGUCCUCCGUAGCUGACACGAGCUACGCUGUAGAAGGGUGUGAAGCAU | 234 | 223 |  | 
6 | CUCUUGUCAGGAUAUCUAAGCUGCCUCCCAGUAGCCGAAUUAGAGAAGGGACAUGAGGAUCACCCAUGUAAACG | 105 | 34.2 |  | 
7 | AUAAGCUCGUCAGGAUAUACAACAUUGUGUAAGCAGUGUGGUAUGAUCACAUGAGGAUCACCCAUGUAGAAGGGACGAGCUUAU | 6.9 | 44.9 |  | 
8 | ACAUGAAAUCGAGGAUAUGCAAAAAAAAAAAAAGCAGAAGGCGAAAAAAAAACUCGAAAAAACAUGAGGAUCACCCAUGUAAAA | 26.4 | 22.9 |  | 
9 | GUGUAGAUAGGAUAUACGAGAGUCUAGCGAAGCUAGAUUCUACAUGAGGAUCACCCAUGUAGAAGGGUCUACAC | 16.5 | 19.2 |  | 
10 | CUUGUGUUAGGAUAUGCGUUUCCGGUACGUCACCGGAUCUGGCAGAAGGGACAUGAGGAUCACCCAUGUUUGGC | 46.6 | 30.3 |  | 
11 | UAAAUGUGAGGAUAUUCGUAGUACUCGGAGACGAGUAUUACGGAGAAGGCACAUGAGGAUCACCCAUGUUCCUU | 21.3 | 188 |  | 
12 | AGCUGUGGCCGAGGAUAUCUGAAACUCAAAACCGAAAUAUAAUCGGACAUGAGGAUCACCCAUGUAGAGAAGGCGGUCUCAGCA | 165 | 307 |  | 
13 | UGUUGUAUUACAGGAUAUCUAUUAUUUUUAAUUAGAGAAGGGUAUUCACAUGAGGAUCACCCAUGUAUAUACGAGGAAGUUGUG |  |  | 35.2 | 35.8
14 | UAAAUUAACAAGAAGGCUAACAUGAGGAUCACCCAUGUUGUACAUGGAUAUAGAGGAUAUUGCUAUUAAUUAUUUAUCAUAAUU | 21.2 | 18.9 |  | 
15 | CCGGAAACGGGUAGCUGUACAUGAGGAUCACCCAUGUGAUCAUAGGAUAUGGAACCUAAUUGGUUCCAGAAGGAUGUCAGCUAC |  |  | 237 | 598
16 | AGUUACAAACACAACAUGAGGAUCACCCAUGUACUCUCAUGUAAGGAUAUACAUUCGUAUAGAAAGUAGAAGGUACUAAUUAUG |  |  | 515 | 340
17 | AUUGGUUUGCGAGGAUAUGCUAAUAGUAAGUAUGCAGAAGGCGCGUUACAUAGAACCUCUAGUUACAUGAGGAUCACCCAUGUU | 46.2 | 45.4 |  | 
18 | GGUUGACAUAGUCAUCCUUAACGAACAUGAGGAUCACCCAUGUAGGAUAUGCUACUCAAAGAGUAGCAGAAGGGCGUGUGUCUU | 28.3 | 36.1 |  | 
19 | GACAAACAUGAGGAUCACCCAUGUUCAAACGAACAAGGAUAUGUGUGGAAACCGUACUAUACAGAAGGUGUCUGUC |  |  | 36.5 | 37.7
20 | GGCAAAUGAGCAGGAUAUACAGUACAUGCCUAAUGGAUUCACGCACAUGAGGAUCACCCAUGUACGUAGAAGGGCUCCGAGGAG | 12.2 | 14.4 |  | 
21 | AAGACAAAUGUAGGAUAUGCGUGGCGAAGCUAUGCAGAAGGACAUGAGGAUCACCCAUGUCUUAGCGUCUGCGUACAGAUGCUA | 16.7 | 20.9 |  | 

Row | Sequence | apparent Kd [1] [nM] | apparent Kd [2] [nM] | apparent Kd [3] [nM] | apparent Kd [4] [nM]
22 | AGUAGAUCAGGAUAUACGUGAAAGGUCAAAGUGUCCAAUCUACAUGAGGAUCACCCAUGUAGAAGGGAUCUACA | 15.2 | 14.6 |  | 
23 | UGUUGUAUUACAGGAUAUCUAUUAUUUUUUUUUAGAGAAGGGUAUUCACAUGAGGAUCACCCAUGUAUAUACGAGGAAGUUGUG |  |  | 59.8 | 62
24 | ACAUGCAUAGCGAUAUGAUCGAGAGAUCAUGUCGCUAAAUUUAGAAGGACAUGAGGAUCACCCAUGUAGGAUAUGGGAGCAUGG |  |  | 42.8 | 10.3
25 | AUACAUGAGGAUCACCCAUGUUACUUGGUCUUGAUAUUACGUAGAAGGAUGAUAUUAUUAUUAGCAUAGGAUAUACAAUUUGUA | 17 | 12.8 |  | 
26 | CUAUAGAUAUCAGGAUAUCUAUUUCCUACAUGAGGAUCACCCAUGUAGAGGAUCACCCAUGUAAAGGAGAAGGGAUAUCUAUAG |  |  | 91.3 | 20.4
27 | AAUAACAGAGGAUAUACUAUUUUAUGUGUUUGUUGUUUUGAACAUGAGGAUCACCCAUGUAGAAGGCUGAUUAA | 40.5 | 47 |  | 
28 | GGCCCGGGAGGAUAUACAUGAGGAUCACCCAUGUGCUUCGGCUUGAUCAAGUUGAAGUGUAGAAGGCCCGGGCC | 14.2 | 21 |  | 
29 | ACAUGCAUAGCGAUAUGAUCGAGAGAUCAUGUCGCUAAAUUUAGAAGGACAUGAGGAUCACCCAUGUAGGAUAUGGGAGCAUGU |  |  | 49.5 | 10.8
30 | CGUAUGUGAGGAUAUGACAAUGGUAUCUUCGGAUACCAUUGUCAGAAGGAACAUGAGGAUCACCCAUGUAGAUC | 53.2 | 110 |  | 
31 | AGUUUCUCCGCAGGAUAUGUGCUCUUUAUCACAUGAGGAUCACCCAUGUCAGCCUACACGGCGAGACAGAAGGGUGGUGAUGCC |  |  | 88.6 | 81.2
32 | UGGGUAAGUGUAGGAUAUUUAUAUUAAUAGUAUGGAGAAGGACAUGAGGAUCACCCAUGUACAGGAAGUUGCCCAUUUCCUCUC | 579 | 495 |  | 
33 | CGCACUGAUAGAGGAUAUGUUUAACAUGAGGAUCACCCAUGUGUACAAGGAUCAAUAUAUAAGUAACAGAAGGCUAUUAGUGCG | 13.9 | 13.4 |  | 
34 | UUGCUCGUGUGAGGAUAUGCCGCCGUUUCGGCUGCAGAAGGUACUAUAAUACAUGAGGAUCACCCAUGUCUCUGUUGUUUCGUG |  |  | 27.6 | 27.1
35 | GAUAGGAUGUGAGGAUAUGCUGAGGAUACUUCAGCAGAAGGCACAUGAGGAUCACCCAUGUACACUUAUCAUAAAUACCCUAUC | 13 | 17.9 |  | 
36 | AGAAACUACGAGAAGGACAUAUGAUUAAGACUAAACAUGAGGAUCACCCAUGUAGGAUAUCGUAGUUUCAGGAUCGUGAGAUCA | 7.27 | 20.1 |  | 
37 | AAUGAAACUUAGAAGGCCUACAUGAGGAUCACCCAUGUGGCUUUAAGUGUAGGAGGAUAUGAGGAUGCGGGCAGGAACCCACGC | 6.17 | 11.6 |  | 
38 | AAGUAUAGAGGAUAUAGUGAGUACUACAUGAGGAUCACCCAUGUUCUUCAAAGCGUAUUUCUAGAAGGCUAAUGAA | 50 | 114 |  | 
39 | AUAUGUUAUUAGGAUAUUAAUGCGCGGUCGCAUUAAGAAGGAGUGACAUGAGGAUCACCCAUGUACCACGCUCA | 24.3 | 23.3 |  | 
40 | UUCAAGUUGCGAGGAUAUCGUGUUAACAUGAGGAUCACCCAUGUAAAGGUUUAUUAAUUAAUCUUCGAGAAGGCGCUUAAUGUA |  |  | 29.3 | 19.5
41 | AAUUCGUUCUAGAAGGUGCAUUUGUUAAACAUGCAAGGAUAUAGACAUGAGGAUCACCCAUGUCUAUGAGACAUCGGCCUCCUG | 6.72 | 11.7 |  | 
